Test results reported in ChEMBL document CHEMBL5724801, “EUbOPEN Chemogenomics Library - Multiplex” (2024).
Values joined by “and” are separate entries in the source; they are usually repeats but may differ in a detail not shown here. Equal values may be shown once.

Tested on: HEK-293T
Assay: Multiplex assay against HEK293T
Assay type: toxicity, cell-based
Details: human
Procedure, shortened: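 Four dyes were applied at seeding to live cells: Hoechst33342, BioTracker Green Microtubule Cytoskeleton Dye, MitoTracker Red and Annexin V Alexa Fluor 680. Imaging after compound addition used a CQ1 microscope at 37°C and 5% CO2. CellPathfinder machine-learning gating then sorted cells into Hoechst high-intensity objects or normal cells, normal cells into healthy, pyknosed or fragmented nuclei, and pyknosed cells into mitotic or apoptotic, with tubulin, mitochondrial-mass and membrane-permeability phenotypes given as per cents of healthy-nucleus cells.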

[1] = 12 h, 1 µM, compound concentration 1 uM
[2] = 12 h, 10 µM, compound concentration 10 uM
[3] = 24 h, 1 µM, compound concentration 1 uM
[4] = 24 h, 10 µM, compound concentration 10 uM
[5] = 48 h, 1 µM, compound concentration 1 uM
[6] = 48 h, 10 µM, compound concentration 10 uM

CCCN1CCC[C@@H]2Cc3n[nH]cc3C[C@H]21.Cl [QUINPIROLE HYDROCHLORIDE]
Population Apoptotic (%) [1]: 32% and 63%
Population Fragmented Nuclei (%) [1]: 6% and 4%
Population Healthy Nuclei (%) [1]: 84% and 82%
Population Hoechst High Intensity Objects (%) [1]: 6% and 3%
Population Membrane Permeable-Phenotype (%) [1]: 0%
Population Mitochondria Different-Phenotype (%) [1]: 37% and 67%
Population Mitotic Cells (%) [1]: 67% and 36%
Population Normal (%) [1]: 93% and 96%
Population Pyknosed Nuclei (%) [1]: 9% and 12%
Population Tubulin-Different-Phenotype (%) [1]: 22% and 26%
Total Cell Count [1]: 447 and 294
Population Apoptotic (%) [2]: 55% and 46%
Population Fragmented Nuclei (%) [2]: 11% and 5%
Population Healthy Nuclei (%) [2]: 72% and 78%
Population Hoechst High Intensity Objects (%) [2]: 9% and 5%
Population Membrane Permeable-Phenotype (%) [2]: 0%
Population Mitochondria Different-Phenotype (%) [2]: 53% and 69%
Population Mitotic Cells (%) [2]: 44% and 53%
Population Normal (%) [2]: 90% and 94%
Population Pyknosed Nuclei (%) [2]: 15% and 16%
Population Tubulin-Different-Phenotype (%) [2]: 40% and 26%
Total Cell Count [2]: 381 and 312
Population Apoptotic (%) [3]: 30% and 29%
Population Fragmented Nuclei (%) [3]: 12% and 8%
Population Healthy Nuclei (%) [3]: 79% and 81%
Population Hoechst High Intensity Objects (%) [3]: 3% and 2%
Population Membrane Permeable-Phenotype (%) [3]: 0%
Population Mitochondria Different-Phenotype (%) [3]: 17% and 37%
Population Mitotic Cells (%) [3]: 70%
Population Normal (%) [3]: 96% and 97%
Population Pyknosed Nuclei (%) [3]: 8% and 9%
Population Tubulin-Different-Phenotype (%) [3]: 14% and 16%
Total Cell Count [3]: 600 and 390
Population Apoptotic (%) [4]: 45% and 43%
Population Fragmented Nuclei (%) [4]: 10% and 7%
Population Healthy Nuclei (%) [4]: 77% and 78%
Population Hoechst High Intensity Objects (%) [4]: 4% and 2%
Population Membrane Permeable-Phenotype (%) [4]: 0%
Population Mitochondria Different-Phenotype (%) [4]: 38% and 43%
Population Mitotic Cells (%) [4]: 54% and 56%
Population Normal (%) [4]: 95% and 97%
Population Pyknosed Nuclei (%) [4]: 11% and 13%
Population Tubulin-Different-Phenotype (%) [4]: 27% and 13%
Total Cell Count [4]: 529 and 406
Population Apoptotic (%) [5]: 21% and 33%
Population Fragmented Nuclei (%) [5]: 16% and 11%
Population Healthy Nuclei (%) [5]: 76% and 84%
Population Hoechst High Intensity Objects (%) [5]: 1% and 2%
Population Membrane Permeable-Phenotype (%) [5]: 1%
Population Mitochondria Different-Phenotype (%) [5]: 9% and 19%
Population Mitotic Cells (%) [5]: 78% and 66%
Population Normal (%) [5]: 98%
Population Pyknosed Nuclei (%) [5]: 6% and 4%
Population Tubulin-Different-Phenotype (%) [5]: 10% and 8%
Total Cell Count [5]: 1105 and 649
Population Apoptotic (%) [6]: 40% and 33%
Population Fragmented Nuclei (%) [6]: 15% and 13%
Population Healthy Nuclei (%) [6]: 78% and 80%
Population Hoechst High Intensity Objects (%) [6]: 2% and 1%
Population Membrane Permeable-Phenotype (%) [6]: 1% and 0%
Population Mitochondria Different-Phenotype (%) [6]: 23% and 28%
Population Mitotic Cells (%) [6]: 59% and 66%
Population Normal (%) [6]: 97% and 98%
Population Pyknosed Nuclei (%) [6]: 6%
Population Tubulin-Different-Phenotype (%) [6]: 15% and 13%
Total Cell Count [6]: 772 and 654
